Test results taken from ChEMBL document CHEMBL1122545, “N2-(4-Substituted-2,6-dichlorophenyl)-N1,N1-dimethylformamidines as antihypertensive and diuretic agents” (J Med Chem, 1984).
Several values for one entry are separate records, joined by “and”; a condition that tells them apart may be missing. Equal values may be shown once.

Columns and labels:
Canis familiaris [1] = assay: Antihypertensive activity in renal hypertensive dogs and maximal fall in mean arterial blood pressure (MABP) was reported at a time duration of 1 hour after peroral administration of 0.2 mg/Kg.; assay type: functional, Canis lupus familiaris, Artery
In short: (§1)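 Chronic phase two kidney-one clip Goldblatt renal hypertensive dogs from a standing colony, habituated to the procedure, dosed orally. Arterial blood pressure and heart rate taken by arterial puncture before dosing and repeated at 1, 3 and 5 h after dosing over a 6-h postdosing interval. Maximal falls in MABP and HR recorded.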

Canis familiaris [2] = assay: Antihypertensive activity in renal hypertensive dogs and maximal fall in mean arterial blood pressure (MABP) was reported at a time duration of 1 hour after peroral administration of 0.3 mg/Kg.; assay type: functional, Canis lupus familiaris, Artery; in short: as §1
Rattus norvegicus [3] = assay: Antihypertensive activity in SH rats, and mean arterial blood pressure was reported at a dose of 100 mg/Kg; assay type: functional, Artery
In short: (§2)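 Male SH rats (Okamoto strain), 16 weeks old, dosed orally by gavage with compound dispersed in 3% starch in normal saline at 2 mL/kg. Oral normal saline load, then individual metabolism cages; 0-5 h urine collected, Na+ and K+ measured by flame photometry. Rats redosed at 24 h without the saline load. MABP and HR taken by femoral arterial puncture under local anesthetic 4 h after the second dose.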

Canis familiaris [4] = assay: Antihypertensive activity in renal hypertensive dogs and maximal fall in mean arterial blood pressure (MABP) was reported at a time duration of 3 hour after peroral administration of 0.3 mg/Kg.; assay type: functional, Canis lupus familiaris, Artery; in short: as §1
Canis familiaris [5] = assay: Antihypertensive activity in renal hypertensive dogs and fall in heart rate(HR) was reported at a time duration of 0 hour after peroral administration of 0.1 mg/Kg.; assay type: functional, Canis lupus familiaris; in short: as §1
Canis familiaris [6] = assay: Antihypertensive activity in renal hypertensive dogs and fall in heart rate(HR) was reported at a time duration of 5 hour after peroral administration of 0.3 mg/Kg.; assay type: functional, Canis lupus familiaris; in short: as §1
Canis familiaris [7] = assay: Antihypertensive activity in renal hypertensive dogs and maximal fall in mean arterial blood pressure (MABP) was reported at a time duration of 0 hour after peroral administration of 1.0 mg/Kg.; assay type: functional, Canis lupus familiaris, Artery; in short: as §1
Canis familiaris [8] = assay: Antihypertensive activity in renal hypertensive dogs and maximal fall in mean arterial blood pressure (MABP) was reported at a time duration of 0 hour after peroral administration of 0.1 mg/Kg; assay type: functional, Canis lupus familiaris, Artery; in short: as §1
Canis familiaris [9] = assay: Antihypertensive activity in renal hypertensive dogs and fall in heart rate(HR) was reported at a time duration of 1 hour after peroral administration of 1.0 mg/Kg.; assay type: functional, Canis lupus familiaris; in short: as §1
Canis familiaris [10] = assay: Antihypertensive activity in renal hypertensive dogs and maximal fall in mean arterial blood pressure (MABP) was reported at a time duration of 1 hour after peroral administration of 0.1 mg/Kg.; assay type: functional, Canis lupus familiaris, Artery; in short: as §1
Canis familiaris [11] = assay: Antihypertensive activity in renal hypertensive dogs and maximal fall in mean arterial blood pressure (MABP) was reported at a time duration of 1 hour after peroral administration of 1.0 mg/Kg.; assay type: functional, Canis lupus familiaris, Artery; in short: as §1
Canis familiaris [12] = assay: Antihypertensive activity in renal hypertensive dogs and maximal fall in mean arterial blood pressure (MABP) was reported at a time duration of 0 hour after peroral administration of 0.3 mg/Kg.; assay type: functional, Canis lupus familiaris, Artery; in short: as §1
Rattus norvegicus [13] = assay: Antihypertensive activity determined as heart rate in SH rats, was reported at a dose of 100 mg/Kg; assay type: functional; in short: as §2
Canis familiaris [14] = assay: Antihypertensive activity in renal hypertensive dogs and maximal fall in mean arterial blood pressure (MABP) was reported at a time duration of 3 hour after peroral administration of 0.2 mg/Kg.; assay type: functional, Canis lupus familiaris, Artery; in short: as §1
Canis familiaris [15] = assay: Antihypertensive activity in renal hypertensive dogs and maximal fall in mean arterial blood pressure (MABP) was reported at a time duration of 3 hour after peroral administration of 0.1 mg/Kg; assay type: functional, Canis lupus familiaris, Artery; in short: as §1
Canis familiaris [16] = assay: Antihypertensive activity in renal hypertensive dogs and fall in heart rate(HR) was reported at a time duration of 5 hour after peroral administration of 1.0 mg/Kg.; assay type: functional, Canis lupus familiaris; in short: as §1
Canis familiaris [17] = assay: Antihypertensive activity in renal hypertensive dogs and maximal fall in mean arterial blood pressure (MABP) was reported at a time duration of 3 hour after peroral administration of 1.0 mg/Kg.
Canis familiaris [18] = assay: Antihypertensive activity in renal hypertensive dogs and fall in heart rate(HR) was reported at a time duration of 1 hour after peroral administration of 0.1 mg/kg.; assay type: functional, Canis lupus familiaris; conditions: route oral; in short: as §1
Canis familiaris [19] = assay: Antihypertensive activity in renal hypertensive dogs and fall in heart rate(HR) was reported at a time duration of 0 hour after peroral administration of 0.2 mg/Kg.; assay type: functional, Canis lupus familiaris; in short: as §1
Canis familiaris [20] = assay: Antihypertensive activity in renal hypertensive dogs and fall in heart rate(HR) was reported at a time duration of 5 hour after peroral administration of 0.1 mg/Kg; assay type: functional, Canis lupus familiaris; in short: as §1
Canis familiaris [21] = assay: Antihypertensive activity in renal hypertensive dogs and maximal fall in mean arterial blood pressure (MABP) was reported at a time duration of 5 hour after peroral administration of 1.0 mg/Kg.; assay type: functional, Canis lupus familiaris, Artery
In short: (§3)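 Chronic-phase two kidney-one clip Goldblatt renal hypertensive dogs from a standing colony, habituated to the procedure. Mean arterial pressure and heart rate taken by direct arterial puncture before dosing and again 1, 3 and 5 h after oral dosing; maximal fall recorded over the 6-h postdosing interval.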

Canis familiaris [22] = assay: Antihypertensive activity in renal hypertensive dogs and fall in heart rate(HR) was reported at a time duration of 5 hour after peroral administration of 0.2 mg/Kg.; assay type: functional, Canis lupus familiaris; in short: as §1
Canis familiaris [23] = assay: Antihypertensive activity in renal hypertensive dogs and fall in heart rate(HR) was reported at a time duration of 1 hour after peroral administration of 0.2 mg/kg.; assay type: functional, Canis lupus familiaris; conditions: route oral; in short: as §1
Rattus norvegicus [24] = assay: Diuretic activity was determined expressed as volume of urine excreted in mL was reported at a dose of 100 mg/Kg; assay type: ADME, organism-based; conditions: in vivo; in short: as §2
Canis familiaris [25] = assay: Antihypertensive activity in renal hypertensive dogs and fall in heart rate(HR) was reported at a time duration of 3 hour after peroral administration of 1.0 mg/Kg.; assay type: functional, Canis lupus familiaris; in short: as §1
Canis familiaris [26] = assay: Antihypertensive activity in renal hypertensive dogs and maximal fall in mean arterial blood pressure (MABP) was reported at a time duration of 5 hour after peroral administration of 0.3 mg/Kg; assay type: functional, Canis lupus familiaris, Artery; in short: as §3
Canis familiaris [27] = assay: Antihypertensive activity in renal hypertensive dogs and maximal fall in mean arterial blood pressure (MABP) was reported at a time duration of 0 hour after peroral administration of 0.2 mg/Kg.; assay type: functional, Canis lupus familiaris, Artery; in short: as §1
Canis familiaris [28] = assay: Antihypertensive activity in renal hypertensive dogs and fall in heart rate(HR) was reported at a time duration of 1 hour after peroral administration of 0.3 mg/Kg.; assay type: functional, Canis lupus familiaris; in short: as §1
Rattus norvegicus [29] = assay: […] activity expressed as K(+) (potassium) excreted in milli equivalents was reported for a duration of 5 hours after administration of a dose of 100 mg/Kg.; assay type: ADME, organism-based, Urine; conditions: in vivo; in short: as §2
Canis familiaris [30] = assay: Antihypertensive activity in renal hypertensive dogs and fall in heart rate(HR) was reported at a time duration of 3 hour after peroral administration of 0.3 mg/Kg.; assay type: functional, Canis lupus familiaris; in short: as §1
Canis familiaris [31] = assay: Antihypertensive activity in renal hypertensive dogs and fall in heart rate(HR) was reported at a time duration of 0 hour after peroral administration of 1.0 mg/Kg.; assay type: functional, Canis lupus familiaris; in short: as §1
Canis familiaris [32] = assay: Antihypertensive activity in renal hypertensive dogs and maximal fall in mean arterial blood pressure (MABP) was reported at a time duration of 5 hour after peroral administration of 0.2 mg/Kg.; assay type: functional, Canis lupus familiaris, Artery; in short: as §1
Canis familiaris [33] = assay: Antihypertensive activity in renal hypertensive dogs and fall in heart rate(HR) was reported at a time duration of 3 hour after peroral administration of 0.1 mg/kg; assay type: functional, Canis lupus familiaris; conditions: route oral; in short: as §1
Rattus norvegicus [34] = assay: […] activity expressed as Na+(sodium) excreted in milli equivalents was reported for a duration of 5 hours after administration of a dose of 100 mg/Kg; assay type: ADME, organism-based, Urine; conditions: in vivo; in short: as §2
Canis familiaris [35] = assay: Antihypertensive activity in renal hypertensive dogs and fall in heart rate(HR) was reported at a time duration of 3 hour after peroral administration of 0.2 mg/Kg.; assay type: functional, Canis lupus familiaris; in short: as §1
Canis familiaris [36] = assay: Antihypertensive activity in renal hypertensive dogs and fall in heart rate(HR) was reported at a time duration of 0 hour after peroral administration of 0.3 mg/kg.; assay type: functional, Canis lupus familiaris; conditions: route oral; in short: as §1

Which MABP (Canis familiaris [1]) does the source give for `CN(C)/C=N/c1c(Cl)cc(NCc2ccc(N(C)C)cc2Cl)cc1Cl` here?
Its MABP is 123 mmHg.

And the MABP (Canis familiaris [2])?
The MABP was 111 mmHg.

And the MABP (Rattus norvegicus [3])?
Its MABP is 116 mmHg.

And the MABP (Canis familiaris [4])?
The MABP was 128 mmHg.

And the HR (Canis familiaris [5])?
Its HR is 120 bpm.

What about the HR (Canis familiaris [6]) of the same compound?
The HR was 60 bpm.

And the MABP (Canis familiaris [7])?
The MABP was 140 mmHg.

What about the MABP (Canis familiaris [8]) of the same compound?
Its MABP is 146 mmHg.

And the HR (Canis familiaris [9])?
The HR was 60 bpm.

What about the MABP (Canis familiaris [10]) of the same compound?
The MABP was 126 mmHg.

What about the MABP (Canis familiaris [11]) of the same compound?
Its MABP is 108 mmHg.

And the MABP (Canis familiaris [12])?
The MABP was 148 mmHg.

And the HR (Rattus norvegicus [13])?
The HR was 310 beats min-1.

And the MABP (Canis familiaris [14])?
The MABP was 129 mmHg.

And the MABP (Canis familiaris [15])?
The MABP was 135 mmHg and 144 mmHg.

And the HR (Canis familiaris [16])?
The HR was 66 bpm.

What about the MABP (Canis familiaris [17]) of the same compound?
The MABP was 114 mmHg.

And the HR (Canis familiaris [18])?
The HR was 100 bpm.

And the HR (Canis familiaris [19])?
The HR was 79 bpm.

And the HR (Canis familiaris [20])?
Its HR is 113 bpm.

And the MABP (Canis familiaris [21])?
Its MABP is 128 mmHg.

What about the HR (Canis familiaris [22]) of the same compound?
The HR was 65 bpm.

What about the HR (Canis familiaris [23]) of the same compound?
Its HR is 56 bpm.

And the Diuretic activity (Rattus norvegicus [24])?
The Diuretic activity was 22.3 mL.

And the HR (Canis familiaris [25])?
The HR was 47 bpm.

And the MABP (Canis familiaris [26])?
The MABP was 132 mmHg.

What about the MABP (Canis familiaris [27]) of the same compound?
Its MABP is 152 mmHg.

And the HR (Canis familiaris [28])?
The HR was 60 bpm.

What about the Diuretic activity (Rattus norvegicus [29]) of the same compound?
The Diuretic activity was 0.47 m equiv.

And the HR (Canis familiaris [30])?
Its HR is 63 bpm.

What about the HR (Canis familiaris [31]) of the same compound?
Its HR is 110 bpm.

What about the MABP (Canis familiaris [32]) of the same compound?
The MABP was 147 mmHg.

What about the HR (Canis familiaris [33]) of the same compound?
Its HR is 96 bpm.

What about the Diuretic activity (Rattus norvegicus [34]) of the same compound?
The Diuretic activity was 1.89 m equiv.

And the HR (Canis familiaris [35])?
Its HR is 58 bpm.

What about the HR (Canis familiaris [36]) of the same compound?
The HR was 94 bpm.
